# Screening results from PubChem.
# NadD block = inhibitors of Staphylococcus aureus NadD | 360,000 tested, 0.78% active | inhibition, % at 20 µM | AID 602399 | purified NadD enzyme, colorimetric absorbance read-out; in the data active = inhibition above about 26%
# Rpn11 inh = Rpn11 (human) deubiquitinase inhibition | 360,000 tested, 0.59% active | inhibition, % at 20 µM | human 26S proteasome, Ub4-pepOG fluorescence polarization; 20S core pre-blocked with epoxomicin;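 active = inhibition at 20 µM, scaled to each plate's controls, above about 33%, limit read from the data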
# PP1 inh = counter-screen for PP5 inhibitors: inhibitors of human PP1-alpha; P62136; purified PP1alpha, OMFP fluorescence; inhibition, % at 6.7 µM; 320,000 tested, 0.9% active;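 active = inhibition above the mean inhibition of all tested compounds plus 3 SD, computed separately for each screening campaign, cut at about 15% in these data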
# HNF4A DNA FP = change in binding of human HNF4 alpha to DNA | P41235 | HNF4a-FITC DNA binding, fluorescence polarization, 1 h | activity change, % at 10 µM | 360,000 tested, 0.3% active | AID 1224865; in the data active = activity change above about 30%, passing the limit was not always enough
# TPT1 inhibitor = C. albicans TPT1 enzyme inhibition; inhibition, % at 5 µM; AID 1962; 300,000 tested, 0.81% active; recombinant caTPT1, FP RNA substrate dephosphorylation;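 active = inhibition above the mean of all tested compounds plus 3 SD, set per screening campaign, cut at about 24% in these data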;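 also: plate controls were DMSO alone for no effect and ferristatin control at 100 nM for full effect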
# CSN deneddyl inh = inhibitors of human CSN-mediated cullin deneddylation. Purified CSN, SCF-Nedd8-OG deneddylation, fluorescence polarization. 360,000 tested, 0.38% active. inhibition, % at 12.5 µM;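 active = pattern-corrected inhibition above about 35%, with an unprinted fluorescence ratio check between 0.5 and 1.5, limit read from the data, passing the limit was not always enough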;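 also: 0% = enzyme with substrate and 100% = substrate without enzyme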
#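 assay system = purified human Csn5 enzyme expressed in HEK293T cells | amount = 0.24 nM enzyme | buffer or medium = Tris/NaCl/DTT buffer, pH 7.5 | reagent = 10 nM SCFSkp2-Nedd8OG | compound = one concentration, 12.5 µM, 0.25% DMSO | times = 90 min reaction at room temperature | signal = FP | read-out basis = % inhibition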
# Rpn11 confirm = Rpn11 inhibition confirmation, single concentration. shares compounds with Rpn11 inh. purified human 26S proteasome, Ub4-pepOG fluorescence polarization; proteasome pretreated with epoxomicin. inhibition, % at 20 µM. 1,900 tested, 29% active. AID 602318
# MMP-2 counter = blocks human MMP-2, flagging nonselective RPN11 hits; shares compounds with Rpn11 inh; AID 602330; recombinant MMP-2, FRET peptide cleavage fluorescence; inhibition, % at 20 µM; 1,900 tested, 4% active;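 also: human MMP-2 activated beforehand with APMA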
# Target sequence (P08253 whole entry, looked up): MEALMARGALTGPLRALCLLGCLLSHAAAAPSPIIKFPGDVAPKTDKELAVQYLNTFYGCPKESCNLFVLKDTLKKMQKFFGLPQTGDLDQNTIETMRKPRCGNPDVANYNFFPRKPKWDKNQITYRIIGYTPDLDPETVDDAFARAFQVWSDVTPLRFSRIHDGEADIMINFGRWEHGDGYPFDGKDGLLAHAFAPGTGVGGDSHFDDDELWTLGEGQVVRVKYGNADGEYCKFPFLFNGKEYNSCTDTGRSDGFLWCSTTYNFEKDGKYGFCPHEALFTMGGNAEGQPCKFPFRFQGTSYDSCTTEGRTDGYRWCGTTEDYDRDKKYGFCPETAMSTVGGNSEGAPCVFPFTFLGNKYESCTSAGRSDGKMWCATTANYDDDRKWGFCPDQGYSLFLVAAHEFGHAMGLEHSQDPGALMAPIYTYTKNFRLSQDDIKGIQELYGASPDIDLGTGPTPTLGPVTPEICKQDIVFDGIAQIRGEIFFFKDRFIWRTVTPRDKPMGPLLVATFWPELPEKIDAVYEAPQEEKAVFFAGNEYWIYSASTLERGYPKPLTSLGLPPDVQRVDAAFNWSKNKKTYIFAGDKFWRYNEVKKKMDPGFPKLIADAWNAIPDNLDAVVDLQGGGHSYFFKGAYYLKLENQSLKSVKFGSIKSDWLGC
# Thrombin FP = thrombin (bovine) inhibition counter-screen. shares compounds with Rpn11 inh. AID 602333. inhibition, % at 20 µM. 1,900 tested, 13% active. bovine thrombin cleavage of Ub4-pepOG, fluorescence polarization;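 active = mean inhibition at least 40% at 20 µM, or signal 3 deviations below plate average, so some actives read negative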;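 also: plate controls were thrombin with DMSO for no effect and buffer wells lacking thrombin for full effect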
# NadD inh conf = confirmation of Staphylococcus aureus NadD inhibitors | shares compounds with NadD block | purified S. aureus NadD, colorimetric enzyme assay | inhibition, % at 20 µM | 2,000 tested, 13% active | AID 624309; in the data active = inhibition mostly above about 42%, no sharp cut-off; inactive = mostly below about 42%
# HNF4A confirm = change in binding of human HNF4 alpha to DNA, retest; shares compounds with HNF4A DNA FP; HNF4A-FITC DNA binding, fluorescence polarization, 1 h; activity change, % at 12.5 µM; 210 tested, 99% active; AID 1224897; call rule not given here
# Numbers without * were called inactive; . = no result shown. Rows were chosen to be rich in hits. Some 2.7% of all compounds tested hit in one or more screens of this group. Rule as the data show it, unless noted: active = inhibition above about 40%; inactive = the rest.
SMILES,NadD block,Rpn11 inh,PP1 inh,HNF4A DNA FP,TPT1 inhibitor,CSN deneddyl inh,NadD inh conf,others
CN(CC(=O)Nc1ccc(N2CCOCC2)cc1)C(=O)CSc1ccc(F)cc1,0,2,-3,-1,0,3,.,
C=CCN1C=C/C(=C\C=C(C#N)C#N)c2ccccc21,0,103*,6,94*,16,35*,.,Rpn11 confirm=90*;MMP-2 counter=-37;Thrombin FP=89*;HNF4A confirm=111*
O=C(O)CN1C(=O)/C(=C\c2cccc(OCc3ccc(Cl)cc3)c2)SC1=S,12,12,11,-7,2,10,.,
CC(Sc1nnc(NC2CC2)s1)C(=O)Nc1ccc(N2CCOCC2)cc1 (centres undefined),-3,-5,.,-1,.,-3,.,
CCCCN1C(=O)/C(=C2/Sc3ccccc3N2C)S/C1=N\c1ncn[nH]1,12,66*,15,46*,21,45*,.,Rpn11 confirm=97*;MMP-2 counter=-52;Thrombin FP=62*;HNF4A confirm=75*
CN(C)c1ccc(/C=C(\C#N)C(=O)OCC(=O)N(C)C2CCS(=O)(=O)C2)cc1 (centres undefined),-2,78*,3,42*,.,22,.,Rpn11 confirm=61*;MMP-2 counter=-5;Thrombin FP=56*;HNF4A confirm=75*
Nc1[nH]c(C(=O)c2ccccc2)c(-c2ccccc2Br)c1C(=O)NCc1ccc(-c2ccccc2)cc1,36*,.,.,3,.,0,50*,
COc1cc(NS(=O)(=O)c2ccc(NC(=O)/C(=C/c3ccccc3Cl)NC(=O)c3ccccc3)cc2)nc(OC)n1,33*,14,0,1,-4,-3,49*,
COc1ccc(Cc2c(-c3ccc(Cl)cc3)nc3c(C)cc(Br)cn23)c(C)c1,13,44*,.,13,.,9,.,Rpn11 confirm=28;MMP-2 counter=23;Thrombin FP=21
COc1ccc([N+](=O)[O-])cc1NC(=O)COC(C)=O,-8,3,-2,-3,-3,-7,.,
CC(C)S(=O)(=O)C1=NSC2=NC(=O)/C(=C\c3ccc(-c4ccccc4)o3)C(=N)N21,13,51*,4,25,12,11,.,Rpn11 confirm=36;MMP-2 counter=14;Thrombin FP=20
O=C(N=Nc1c(O)[nH]c2ccc([N+](=O)[O-])cc12)c1ccccc1Cl,-3,4,-6,4,2,3,.,
CCOC(=O)c1sc(NC(=O)c2cc(-c3ccc(C)cc3)nc3ccccc23)c(C#N)c1C,42*,8,-3,-1,5,-4,11,
O=C(NC1CCN(C(=S)Nc2ccc(F)cc2)CC1)c1ccco1,3,1,4,3,1,1,.,
Cc1ccc(C)c(N=Nc2ccc(O)c3ncccc23)c1,4,29,3,1,1,0,.,
O=C1/C(=C/c2cccnc2)CCC/C1=C\c1cccnc1,.,.,5,.,1,.,.,
COc1ccc(-n2nc3c(N4CCC(C(=O)N5CCCCCC5)CC4)nnc(C)c3c2C)cc1,-3,55*,7,12,8,11,.,Rpn11 confirm=-2;MMP-2 counter=-16;Thrombin FP=-8
CC1CCCCN1c1nnc(NC(=O)c2cc(-c3ccc(Br)cc3)on2)s1 (centres undefined),31*,12,-1,1,1,8,10,
O=C(O)c1ccc(/C=N/NC(=O)c2cc3ccccc3cc2O)cc1,3,4,.,0,.,2,.,
CN(C)CCNC(=O)Cn1ccc2cc(S(=O)(=O)N3CCCCC3)ccc21,0,4,-2,-2,2,-4,.,
